According to ChEMBL document CHEMBL1157621, “Synthesis, biological activity, and molecular modeling studies of 1H-1,2,3-triazole derivatives of carbohydrates as alpha-glucosidases inhibitors” (J Med Chem, 2010):
Active and inactive are the calls of the source.

Experiments:
[1] = target: Alpha-glucosidase MAL12 (Saccharomyces cerevisiae S288c) (UniProt P53341); experiment: Inhibition of yeast alpha-glucosidase MAL12 assessed as inhibition of p-nitrophenol release at 500 uM by spectrophotometry relative to control
Procedure, shortened: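 Baker's yeast maltase, with p-nitrophenyl-α-D-glucopyranoside as substrate. Released p-nitrophenol was read at 405 nm. Compounds were screened at a fixed 500 μM, and activity was expressed as percent inhibition relative to a no-inhibitor control assay. Acarbose served as comparator.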

Rattus norvegicus [2] = experiment: Hypoglycemic activity in maltose-fed Wistar rat assessed as reduction in postprandial blood glucose level at 50 mg/kg, po administered 5 mins before maltose challenge measured after 60 mins of maltose infusion
Rattus norvegicus [3] = experiment: Hypoglycemic activity in maltose-fed Wistar rat assessed as reduction in postprandial blood glucose level at 50 mg/kg, po administered 5 mins before maltose challenge measured after 30 mins of maltose infusion
[4] = target: Alpha-glucosidase MAL12 (Saccharomyces cerevisiae S288c) (UniProt P53341); experiment: Ratio of acarbose IC50 to compound IC50 for yeast alpha-glucosidase MAL12
Procedure, shortened: (§1)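 Yeast maltase activity was followed by p-nitrophenol release from p-nitrophenyl-α-D-glucopyranoside at 405 nm. IC50 was defined as the concentration giving 50% inhibition under assay conditions. Acarbose was tested in the same assay, and the ratio was taken as acarbose IC50 over compound IC50.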

Alpha-glucosidase MAL12 = Alpha-glucosidase MAL12 (Saccharomyces cerevisiae S288c, UniProt P53341); experiment: Inhibition of yeast alpha-glucosidase MAL12 assessed as inhibition of p-nitrophenol release by spectrophotometry; procedure, shortened: as §1
Alpha-glucosidase MAL12, sequence (P53341 whole entry): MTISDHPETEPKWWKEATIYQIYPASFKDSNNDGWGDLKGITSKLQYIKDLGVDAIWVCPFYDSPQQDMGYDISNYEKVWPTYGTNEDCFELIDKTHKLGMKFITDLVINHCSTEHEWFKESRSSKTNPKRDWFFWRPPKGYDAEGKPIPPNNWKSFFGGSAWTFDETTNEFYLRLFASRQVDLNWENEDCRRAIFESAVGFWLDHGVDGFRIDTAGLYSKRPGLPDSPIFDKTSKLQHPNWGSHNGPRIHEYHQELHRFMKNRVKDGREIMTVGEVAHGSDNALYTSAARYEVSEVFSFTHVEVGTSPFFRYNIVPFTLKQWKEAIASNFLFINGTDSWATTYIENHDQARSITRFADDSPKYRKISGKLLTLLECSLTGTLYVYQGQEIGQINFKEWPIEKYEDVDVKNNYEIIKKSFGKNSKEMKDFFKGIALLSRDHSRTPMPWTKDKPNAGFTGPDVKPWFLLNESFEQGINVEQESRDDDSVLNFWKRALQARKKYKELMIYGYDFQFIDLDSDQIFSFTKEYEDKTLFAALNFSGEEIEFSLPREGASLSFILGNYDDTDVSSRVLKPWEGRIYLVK

Alpha-glucosidase MAL12 (Saccharomyces cerevisiae S288c), sequence (P53341 whole entry): as above

Structure (SMILES) | inhibition [1] [%] | Ratio IC50 [4] | IC50 (Alpha-glucosidase MAL12) [µM] | Activity (Rattus norvegicus [2]) | Activity (Rattus norvegicus [3])
CO[C@@H]1O[C@H](Cn2cc(CCCCl)nn2)[C@H]2OC(C)(C)O[C@@H]12 | 99.5 | – | – | – | –
C[C@H]1O[C@H](O[C@H]2[C@H](O)[C@@H](O)[C@@H](O[C@H]3[C@H](O)[C@@H](O)C(O)O[C@@H]3CO)O[C@@H]2CO)[C@H](O)[C@@H](O)[C@@H]1N[C@H]1C=C(CO)[C@@H](O)[C@H](O)[C@H]1O (some centres not stated) | 48.1 | – | – | Active | Active
CO[C@@H]1O[C@H](Cn2cc(C(C)(C)O)nn2)[C@H]2OC(C)(C)O[C@@H]12 | 60.2 | – | – | – | –
CO[C@@H]1O[C@H](Cn2cc(C3(O)CCCCC3)nn2)[C@H]2OC(C)(C)O[C@@H]12 | 98.5 | 20 | 5.2 | – | –
CO[C@@H]1O[C@H](Cn2cc(CO)nn2)[C@H]2OC(C)(C)O[C@@H]12 | 46.5 | – | – | – | –
CO[C@@H]1O[C@H](Cn2cc(C3=CCCCC3)nn2)[C@H]2OC(C)(C)O[C@@H]12 | 98.1 | 25 | 3.8 | – | –
CCCc1cn(C[C@H]2O[C@@H](OC)[C@@H]3OC(C)(C)O[C@@H]32)nn1 | 44.9 | – | – | – | –
CCOC(=O)c1cn(C[C@H]2O[C@@H](OC)[C@@H]3OC(C)(C)O[C@@H]32)nn1 | 98 | – | 15.1 | – | –
CO[C@@H]1O[C@H](Cn2cc(COC3CCCCO3)nn2)[C@H]2OC(C)(C)O[C@@H]12 (some centres not stated) | 79.5 | – | 24.7 | – | –
CC1(C)O[C@H]2O[C@H](Cn3cc(CO)nn3)[C@H](O)[C@H]2O1 | 68.8 | – | – | – | –
CCC(C)(O)c1cn(C[C@H]2O[C@@H](OC)[C@@H]3OC(C)(C)O[C@@H]32)nn1 (some centres not stated) | 41.1 | – | – | – | –

Second part, led by results:

inhibition [1] [%] | Ratio IC50 [4] | IC50 (Alpha-glucosidase MAL12) [µM] | Structure (SMILES) | Activity (Rattus norvegicus [2]) | Activity (Rattus norvegicus [3])
87.9 | – | – | CC1(C)O[C@H]2O[C@H](Cn3cc(-c4ccccc4)nn3)[C@H](O)[C@H]2O1 | – | –
99.4 | – | – | CC1(C)O[C@H]2[C@@H](O1)[C@@H](Cn1cc(-c3ccccc3)nn1)O[C@@H]1OC(C)(C)O[C@@H]12 | – | –
33.3 | – | – | CC1(C)O[C@H]2O[C@H](Cn3cc(C4=CCCCC4)nn3)[C@H](O)[C@H]2O1 | – | –
94.4 | – | 14.9 | CO[C@@H]1O[C@H](Cn2cc(-c3ccccc3)nn2)[C@H]2OC(C)(C)O[C@@H]12 | Active | Active
98.4 | 20 | 5.7 | CO[C@@H]1O[C@H](Cn2cc(COc3ccccc3)nn2)[C@H]2OC(C)(C)O[C@@H]12 | Active | Active
73.1 | – | – | CC1(C)O[C@H]2O[C@H]([C@H]3COC(C)(C)O3)[C@@H](n3cc(-c4ccccc4)nn3)[C@H]2O1 | – | –
